According to ChEMBL document CHEMBL3272274, “Optical resolution of (+/-)-2,5-dimethyl-2'-hydroxy-9alpha- and -9beta-propyl-6,7-benzomorphans and their pharmacological properties” (J Med Chem, 1976):
Activity calls are given as the source filed them. No cut-off for these calls is given here.

Assays:
Mus musculus [1] = assay: Analgesic activity in sc dosed mouse by Eddy hot-plate assay; format: functional
Mus musculus [2] = assay: Analgesic activity in sc dosed mouse by Nilsen assay; format: functional
Mus musculus [3] = assay: Analgesic activity in po dosed mouse by Nilsen assay; format: functional
Outline: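 Mouse analgesia by the Nilsen test with oral dosing. The ED50 is reported in mg/kg with confidence limits in parentheses.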

Rhesus monkey [4] = assay: Toxicity in monkey assessed as severe retching at 1 to 4 mg/kg for 24 hrs; format: organism-based, Macaca mulatta; parameters: dose 1-4 mg/kg; conditions: in vivo
Rhesus monkey [5] = assay: Toxicity in monkey assessed as vomiting at 1 to 4 mg/kg for 24 hrs; format: organism-based, Macaca mulatta; parameters: dose 1-4 mg/kg; conditions: in vivo
Rhesus monkey [6] = assay: Toxicity in monkey assessed as depression at 1 to 16 mg/kg for 24 hrs; format: organism-based, Macaca mulatta; parameters: dose 1-16 mg/kg; conditions: in vivo
Rhesus monkey [7] = assay: Physical dependence capacity in monkey assessed as single dose suppression of morphine withdrawal syndrome at 2.5 to 10 mg/kg; format: ADME, organism-based, Macaca mulatta; parameters: dose 2.5-10 mg/kg; conditions: in vivo
Rhesus monkey [8] = assay: Toxicity in monkey assessed as head tremor at 10 mg/kg; format: organism-based, Macaca mulatta; parameters: dose 10 mg/kg; conditions: in vivo
Rhesus monkey [9] = assay: Toxicity in monkey assessed as gazing behavior at 10 mg/kg; format: organism-based, Macaca mulatta; parameters: dose 10 mg/kg; conditions: in vivo
Mus musculus [10] = assay: Toxicity in mouse at 50 mg/kg, sc; format: organism-based; parameters: dose 50 mg/kg, route subcutaneous; conditions: in vivo
Rhesus monkey [11] = assay: Physical dependence capacity in monkey assessed as single dose suppression of morphine withdrawal syndrome at 1 to 16 mg/kg; format: ADME, organism-based, Macaca mulatta; parameters: dose 1-16 mg/kg; conditions: in vivo
Rhesus monkey [12] = assay: Toxicity in monkey assessed as myoclonic jerks at 6 mg/kg, sc; format: organism-based, Macaca mulatta; parameters: dose 6 mg/kg, route subcutaneous; conditions: in vivo
Mus musculus [13] = assay: Analgesic activity mouse at 20 to 40 mg/kg, sc by Eddy hot-plate assay; format: functional, organism-based
Outline: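 Mouse analgesia by the Eddy hot-plate assay with subcutaneous injection. The ED50 is expressed with 95% SE limits.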

Rhesus monkey [14] = assay: Physical dependence capacity in monkey assessed as single dose suppression of morphine withdrawal syndrome at 0.5 to 16 mg/kg; format: ADME, organism-based, Macaca mulatta; parameters: dose 0.5-16 mg/kg; conditions: in vivo
Rhesus monkey [15] = assay: Physical dependence capacity in monkey assessed as precipitation of morphine-induced abstinence at 0.5 to 16 mg/kg; format: ADME, organism-based, Macaca mulatta; parameters: dose 0.5-16 mg/kg; conditions: in vivo
Rhesus monkey [16] = assay: Toxicity in monkey at 0.5 to 16 mg/kg; format: organism-based, Macaca mulatta; parameters: dose 0.5-16 mg/kg; conditions: in vivo
Rhesus monkey [17] = assay: Physical dependence capacity in monkey assessed as precipitation of morphine-induced abstinence at 10 mg/kg; format: ADME, organism-based, Macaca mulatta; parameters: dose 10 mg/kg; conditions: in vivo
Rhesus monkey [18] = assay: Toxicity in monkey assessed as apprehensive behavior at 10 mg/kg for 1 to 2 hrs; format: organism-based, Macaca mulatta; parameters: dose 10 mg/kg; conditions: in vivo
Rhesus monkey [19] = assay: Toxicity in monkey assessed as irritable behavior at 10 mg/kg for 1 to 2 hrs; format: organism-based, Macaca mulatta; parameters: dose 10 mg/kg; conditions: in vivo
Rhesus monkey [20] = assay: Toxicity in monkey assessed as restlessness at 10 mg/kg for 1 to 2 hrs; format: organism-based, Macaca mulatta; parameters: dose 10 mg/kg; conditions: in vivo
Rhesus monkey [21] = assay: Toxicity in monkey assessed as increase spontaneous movement at 10 mg/kg for 1 to 2 hrs; format: organism-based, Macaca mulatta; parameters: dose 10 mg/kg; conditions: in vivo
Rhesus monkey [22] = assay: Toxicity in monkey assessed as tremors at 10 mg/kg for 1 to 2 hrs; format: organism-based, Macaca mulatta; parameters: dose 10 mg/kg; conditions: in vivo
Rhesus monkey [23] = assay: Toxicity in monkey assessed as muscle rigidity at 10 mg/kg for 1 to 2 hrs; format: organism-based, Macaca mulatta, Muscle tissue; parameters: dose 10 mg/kg; conditions: in vivo
Rhesus monkey [24] = assay: Toxicity in monkey assessed as piloerection at 10 mg/kg for 1 to 2 hrs; format: organism-based, Macaca mulatta; parameters: dose 10 mg/kg; conditions: in vivo
Rhesus monkey [25] = assay: Toxicity in monkey assessed as pupil dilation at 10 mg/kg for 1 to 2 hrs; format: organism-based, Macaca mulatta; parameters: dose 10 mg/kg; conditions: in vivo
Mus musculus [26] = assay: Toxicity in mouse at 20 to 40 mg/kg, sc; format: organism-based; parameters: dose 20-40 mg/kg, route subcutaneous; conditions: in vivo
Rhesus monkey [27] = assay: Physical dependence capacity in monkey assessed as single dose suppression of morphine withdrawal syndrome at 5 to 10 mg/kg; format: ADME, organism-based, Macaca mulatta; parameters: dose 5-10 mg/kg; conditions: in vivo
Rhesus monkey [28] = assay: Physical dependence capacity in monkey assessed as precipitation of morphine withdrawal syndrome at 5 to 10 mg/kg; format: ADME, organism-based, Macaca mulatta; parameters: dose 5-10 mg/kg; conditions: in vivo
Rhesus monkey [29] = assay: Physical dependence capacity in monkey assessed as precipitation of morphine withdrawal syndrome at 0.5 to 16 mg/kg; format: ADME, organism-based, Macaca mulatta; parameters: dose 0.5-16 mg/kg; conditions: in vivo
Mus musculus [30] = assay: Toxicity in mouse at 16 mg/kg, sc; format: organism-based; parameters: dose 16 mg/kg, route subcutaneous; conditions: in vivo
Rhesus monkey [31] = assay: Toxicity in monkey at 16 mg/kg; format: organism-based, Macaca mulatta; parameters: dose 16 mg/kg; conditions: in vivo
[32] = Mus musculus, sc, read-out: ED50

Question: Which results are given for `CCC[C@@H]1[C@H]2Cc3ccc(O)cc3[C@]1(C)CCN2C.Cl`?
Answer: ED50 (Mus musculus [1]): 0.3 mg/kg; ED50 (Mus musculus [2]): 0.35 mg/kg; ED50 (Mus musculus [3]): 7.26 mg/kg; Activity (Rhesus monkey [4]): Toxic; Activity (Rhesus monkey [5]): Toxic; Activity (Rhesus monkey [6]): Toxic; Activity (Rhesus monkey [7]): Non-toxic; Activity (Rhesus monkey [8]): Toxic; Activity (Rhesus monkey [9]): Toxic; Activity (Mus musculus [10]): Toxic; Activity (Rhesus monkey [11]): Toxic

Question: For `COc1ccc2c3c1O[C@H]1C(=O)CC[C@@]4(O)[C@@H](C2)N(C)CC[C@]314` [OXYCODONE], which ED50 (Mus musculus [3]) is on record?
Answer: Its ED50 is 1.3 mg/kg.

Question: For `CCC[C@H]1[C@H]2Cc3ccc(O)cc3[C@]1(C)CCN2C` [listing 1 of 2 here], which ED50 (Mus musculus [1]; [32]) is on record?
Answer: The ED50 was 1.61 mg/kg.

Question: And the ED50 (Mus musculus [2]; [32])?
Answer: The ED50 was 1.8 mg/kg.

Question: What about the Activity (Rhesus monkey [12]) of the same compound?
Answer: The Activity was “Toxic”.

Question: With `CCC[C@H]1[C@H]2Cc3ccc(O)cc3[C@]1(C)CCN2C` [listing 2 of 2 here] as the compound, how does the Activity (Mus musculus [13]) read?
Answer: The Activity was “inactive”.

Question: `CN1CC[C@]23c4c5ccc(O)c4O[C@H]2[C@@H](O)C=C[C@H]3[C@H]1C5.Cl` [MORPHINE HYDROCHLORIDE] was tested. Which ED50 (Mus musculus [1]; [32]) did it give?
Answer: The ED50 was 1.2 mg/kg.

Question: And the ED50 (Mus musculus [2]; [32])?
Answer: Its ED50 is 0.8 mg/kg.

Question: With `C=CCN1CC[C@]23c4c5ccc(O)c4O[C@H]2[C@@H](O)C=C[C@H]3[C@H]1C5.Cl` [NALORPHINE HYDROCHLORIDE] as the compound, how does the ED50 (Mus musculus [1]; [32]) read?
Answer: Its ED50 is 36.4 mg/kg.

Question: What about the ED50 (Mus musculus [2]; [32]) of the same compound?
Answer: Its ED50 is 4.8 mg/kg.

Question: How did the ED50 (Mus musculus [1]; [32]) turn out when `CCC[C@H]1[C@H]2Cc3ccc(O)cc3[C@]1(C)CCN2C.O=C(O)C(O)c1ccccc1` was run?
Answer: The ED50 was 1.1 mg/kg.

Question: And the ED50 (Mus musculus [2]; [32])?
Answer: The ED50 was 1.2 mg/kg.

Question: What about the Activity (Rhesus monkey [14]) of the same compound?
Answer: Its Activity is “Non-toxic”.

Question: What about the Activity (Rhesus monkey [15]) of the same compound?
Answer: The Activity was “Non-toxic”.

Question: What about the Activity (Rhesus monkey [16]) of the same compound?
Answer: The Activity was “Non-toxic”.

Question: And the Activity (Rhesus monkey [17])?
Answer: Its Activity is “Non-toxic”.

Question: What about the Activity (Rhesus monkey [18]) of the same compound?
Answer: The Activity was “Toxic”.

Question: What about the Activity (Rhesus monkey [19]) of the same compound?
Answer: Its Activity is “Toxic”.

Question: And the Activity (Rhesus monkey [20])?
Answer: The Activity was “Toxic”.

Question: And the Activity (Rhesus monkey [21])?
Answer: The Activity was “Toxic”.

Question: And the Activity (Rhesus monkey [22])?
Answer: Its Activity is “Toxic”.

Question: What about the Activity (Rhesus monkey [23]) of the same compound?
Answer: The Activity was “Toxic”.

Question: What about the Activity (Rhesus monkey [24]) of the same compound?
Answer: The Activity was “Toxic”.

Question: What about the Activity (Rhesus monkey [25]) of the same compound?
Answer: Its Activity is “Toxic”.

Question: What about the Activity (Mus musculus [26]) of the same compound?
Answer: Its Activity is “Toxic”.

Question: And the Activity (Rhesus monkey [27])?
Answer: The Activity was “Non-toxic”.

Question: What about the Activity (Rhesus monkey [28]) of the same compound?
Answer: The Activity was “Non-toxic”.

Question: What does the source list for `CCC[C@@H]1[C@H]2Cc3ccc(O)cc3[C@]1(C)CCN2C.Cl` (racemic)?
Answer: ED50 (Mus musculus [1]): 0.64 mg/kg; ED50 (Mus musculus [2]; [32]): 0.35 mg/kg; Activity (Rhesus monkey [29]): Non-toxic; Activity (Mus musculus [30]): Non-toxic; Activity (Rhesus monkey [31]): Non-toxic

Question: Which ED50 (Mus musculus [3]) does the source give for `COc1ccc2c3c1O[C@H]1[C@@H](O)C=C[C@H]4[C@@H](C2)N(C)CC[C@@]341` [CODEINE] here?
Answer: Its ED50 is 21.4 mg/kg.
